Among the data in ChEMBL document CHEMBL6083205, “A comprehensive apoptotic assessment of niloticin in cervical cancer cells: a tirucallane-type triterpenoid from Aphanamixis polystachya (Wall.) Parker” (RSC Med Chem, 2024) are Activity and IC50 values, retold here.

Each structure is given as a SMILES string. Activity calls are given as the source filed them. The rule behind the calls is not given here.

The test system of series [1] is HeLa. Nature of the series: Induction of cell cycle arrest in human HeLa cells assessed as proportion of cell accumulation at G2 phase at 7 uM by propidium iodide staining based flow cytometry (reference value: 8.7%). In kind it is functional. (A flow cytometer gives signals particle by particle.)
The subject of series [2] is HeLa. Nature of the series: Induction of apoptosis in human HeLa cells assessed as DNA fragmentation by measuring CH-deformation with enhanced peak at 1420 to 1440 cm^-1 at 7 to 11 uM incubated for 24 hrs by surface-enhanced Raman spectroscopic analysis. In kind it is functional, cell-based. The following applies: dose 7-11 µM. Summed up: (§1)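 DNA isolated from control and 7 or 11 μM-treated HeLa, mixed 8:2 with 40–45 nm gold nanoparticles as SERS substrate, 10 min incubation; confocal Raman with 633 nm laser at 5 mW, 600 g/mm grating, 3 cm−1 resolution, 3 accumulations of 5 s integration.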

For series [3], the system named is HeLa. Nature of the series: Induction of cell cycle arrest in human HeLa cells assessed as downregulation of Cdk2 protein expression at 7 to 11 uM by western blot analysis. In kind it is functional, cell-based. The following applies: dose 7-11 µM. The gist of the method:
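Protein extracted from treated and untreated HeLa, BCA-quantified and normalised; SDS-PAGE, PVDF transfer, 5% skim milk block; primary antibodies 18 h at 4 °C, HRP secondary; chemiluminescent detection of Cdk-2, cyclin A2, cyclin B1, Cdc-25 with β-actin loading control.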

Series [4] relates to HeLa. Nature of the series: Induction of apoptosis in human HeLa cells assessed as increase in caspase-9 activation at 7 to 11 uM by fluorometric assay. In kind it is functional, cell-based. The following applies: dose 7-11 µM. The gist of the method:
(§2)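 HeLa seeded at 3 × 10^6 in 6-well plates, treated at 7 and 11 μM; caspase-3, -8 and -9 activity each measured by fluorometric kit per manufacturer's protocol; fluorescence read at ex 400 nm / em 505 nm; fold change versus control; mean ± SD.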

Series [5] deals with HeLa. Nature of the series: Induction of apoptosis in human HeLa cells assessed as proportion of viable cells at 11 uM by AnnexinV-FITC/PI staining based FACS analysis (reference value: 77.7%). In kind it is functional.
In series [6] the test system is HeLa. Nature of the series: Induction of apoptosis in human HeLa cells assessed as DNA fragmentation by measuring less intense peak for deoxyribose variation (1460-65 cm^-1) at 7 to 11 uM incubated for 24 hrs by surface-enhanced Raman spectroscopic analysis. In kind it is functional, cell-based. The conditions noted are these: dose 7-11 µM. Summed up:
as §1

In series [7] the test system is HeLa. Nature of the series: Induction of cell cycle arrest in human HeLa cells assessed as proportion of cell accumulation at G1 phase at 7 uM by propidium iodide staining based flow cytometry (reference value: 67.7%). In kind it is functional.
Series [8] in a line: Cytotoxicity against human MCF-10A cells assessed as inhibition of cell growth incubated for 24 hrs by MTT assay. In kind it is toxicity, cell-based. Summed up:
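Non-tumorigenic breast epithelial line grown in MEGM with 5% horse serum at 37 °C and 5% CO2. Plated at 8 × 10^3 cells per well and treated 24 h later for 24 h at 5–100 μM. MTT (0.5 mg/mL in HBSS) was applied for 2–4 h at 37 °C in the dark, then DMSO. Read at 570 nm for IC50.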
A general note: Tetrazolium dyes change colour on reduction, which living cells bring about.

Series [9] deals with HeLa. Nature of the series: Induction of cell cycle arrest in human HeLa cells assessed as proportion of cell accumulation at subG0 phase at 7 uM by propidium iodide staining based flow cytometry (reference value: 7.6%). In kind it is functional.
Series [10] has as its system HeLa. Nature of the series: Induction of apoptosis in human HeLa cells assessed as cells with impaired membrane by measuring increase in pink colour intensity at 7 to 11 uM by APOP staining based microscopy. In kind it is functional, cell-based. The conditions noted are these: dose 7-11 µM. The gist of the method:
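HeLa exposed to 7 and 11 μM versus untreated control; live/dead staining either with acridine orange–ethidium bromide dual stain (fluorescence, FITC filter) or with APOPercentage dye (pink uptake, brightfield); imaged on inverted microscope.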

Series [11] relates to HeLa. Nature of the series: Induction of apoptosis in human HeLa cells assessed as increase in caspase-8 activation at 7 to 11 uM by fluorometric assay. In kind it is functional, cell-based. The conditions noted are these: dose 7-11 µM. The gist of the method:
as §2

The subject of series [12] is HeLa. Nature of the series: Induction of cell cycle arrest in human HeLa cells assessed as proportion of cell accumulation at G1 phase at 11 uM by propidium iodide staining based flow cytometry (reference value: 67.7%). In kind it is functional.
A further series has as its system SiHa. Nature of the series: Antiproliferative activity against human SiHa cells assessed as inhibition of cell growth incubated for 24 hrs by MTT assay. In kind it is functional, cell-based. Summed up: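 Cervical squamous carcinoma cells were seeded at 8 × 10^3 cells per 100 μL and incubated 24 h before compound was added (5–100 μM). After 24 h exposure, cells were washed and given 0.5 mg/mL MTT in HBSS for 2–4 h at 37 °C in the dark. Formazan was solubilised in DMSO, absorbance read at 570 nm, and IC50 determined.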

Another series deals with PANC-1. Nature of the series: Antiproliferative activity against human PANC-1 cells assessed as inhibition of cell growth incubated for 24 hrs by MTT assay. The conditions noted are these: PANC-1, 24 h. In kind it is functional, cell-based. Summed up:
(§3)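 Cells kept in DMEM with 10% FBS and 1% antibiotic-antimycotic at 37 °C and 5% CO2. Seeded at 8 × 10^3 cells per 100 μL and left 24 h, then exposed 24 h to 5, 10, 20, 50 or 100 μM. MTT at 0.5 mg/mL in HBSS was added for 2–4 h at 37 °C in the dark. Formazan was dissolved in DMSO, A570 was read, and IC50 was derived.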

In a further series the test system is A549. Nature of the series: Antiproliferative activity against human A549 cells assessed as inhibition of cell growth incubated for 24 hrs by MTT assay. In kind it is functional, cell-based. The conditions noted are these: A549, 24 h. The gist of the method: as §3
For series [13], the system named is HeLa. Nature of the series: Induction of apoptosis in human HeLa cells assessed as proportion of late apoptotic cells at 11 uM by AnnexinV-FITC/PI staining based FACS analysis (reference value: 14.5%). In kind it is functional.
Series [14] relates to HeLa. Nature of the series: Induction of apoptosis in human HeLa cells assessed as proportion of necrotic cells at 7 uM by AnnexinV-FITC/PI staining based FACS analysis (reference value: 3.4%). In kind it is functional.
Series [15] concerns HeLa. Nature of the series: Induction of apoptosis in human HeLa cells assessed as proportion of early apoptotic cells at 11 uM by AnnexinV-FITC/PI staining based FACS analysis (reference value: 4.5%). In kind it is functional.
The subject of series [16] is HeLa. Nature of the series: Induction of cell cycle arrest in human HeLa cells assessed as proportion of cell accumulation at S phase at 11 uM by propidium iodide staining based flow cytometry (reference value: 15.9%). In kind it is functional.
Another series relates to MDA-MB-231. Nature of the series: Antiproliferative activity against human MDA-MB-231 cells assessed as inhibition of cell growth incubated for 24 hrs by MTT assay. In kind it is functional, cell-based. The following applies: MDA-MB-231, 24 h. Summed up:
as §3

Take `C[C@@H](C[C@@H](O)[C@@H]1OC1(C)C)[C@@H]1CC[C@]2(C)C3=CC[C@H]4C(C)(C)C(=O)CC[C@]4(C)[C@H]3CC[C@@]12C`: the Activity in the series with HeLa [1] is 5.4%; with HeLa [5], 29.6%; in the series on HeLa [7], 64%; in the series with HeLa [9], 25.6%; with HeLa [12], 44.1%; in the series on HeLa [13], 50.1%. The figures for the Activity in the series on HeLa [14], with HeLa [15] and in the series with HeLa [16] were 0.7%, 15.8% and 9.8%, respectively. For the same compound, the outcome with HeLa [2], in the series on HeLa [3], in the series on HeLa [4], in the series with HeLa [6], with HeLa [10] and in the series on HeLa [11] was Active. Further, in series [8], the IC50 – broadly, the concentration at which inhibition is half-maximal – at 24 h turned out to be 83.3 µM. Moreover, the IC50 amounted to 16.2 µM with SiHa, 16.5 µM in the series on PANC-1, 30.6 µM in the series on A549 and 23.9 µM in the series on MDA-MB-231.
